# Laboratory results from ChEMBL document CHEMBL1764975, “A new DNA gyrase inhibitor subclass of the cyclothialidine family based on a bicyclic dilactam-lactone scaffold. Synthesis and antibacterial properties” (J Med Chem, 2011).
# Assays:
# Escherichia coli [1] = assay: Inhibition of Escherichia coli DNA gyrase A2B2 complex after 30 mins by supercoiling assay
# Staphylococcus aureus [2] = assay: (§1) Antimicrobial activity against Staphylococcus aureus Smith after 18 hrs by agar dilution method; assay type: functional
# Summary of the method: (§2)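 Agar dilution on Mueller-Hinton medium, inoculum 10⁴ CFU/spot; MIC is the minimum inhibitory concentration against the named strain.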
# Staphylococcus aureus [3] = assay: Antimicrobial activity against multidrug-resistant Staphylococcus aureus after 18 hrs by agar dilution method; assay type: functional
# Summary of the method: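 Agar dilution on Mueller-Hinton agar, inoculum 10⁴ CFU/spot, against panels of multiresistant clinical strains (S. aureus 11, E. faecalis 16, E. faecium 23). MIC_50/90 in μg/mL taken as the minimum concentration inhibiting at least 50% or 90% of the strains tested.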
# Staphylococcus aureus [4] = assay: Antimicrobial activity against Staphylococcus aureus Smith infected in iv dosed septicaemia Swiss albino mouse model after 4 days; assay type: functional; conditions: 96 h
# Summary of the method: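 Septicaemia model in mice infected with S. aureus Smith, compound given iv. In experiments with 0-1 survivors among 5-10 control mice, ED₅₀ (mg/kg) taken as lowest dose giving 3-5 survivors out of 5 infected mice.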
# Staphylococcus aureus [5] = assay: Antimicrobial activity against Staphylococcus aureus ATCC 25923 after 18 hrs by agar dilution method; assay type: functional; conditions: ATCC 25923, 18 h; summary of the method: as §2
# [6] = Octanol-water partition coefficient, log D of the compound at pH 7.4 by shake-flask method; assay type: physicochemical
# Summary of the method: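 Octanol/water partition measured by shake-flask at pH 7.4.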
# Enterococcus faecalis = assay: Antimicrobial activity against Enterococcus faecalis 6 after 18 hrs by agar dilution method; conditions: Enterococcus faecalis, 6, 18 h
# [7] = system: Stenotrophomonas maltophilia; assay: Antimicrobial activity against Xanthomonas maltophilia IAC 739 after 18 hrs by agar dilution method; assay type: functional; conditions: IAC 739, 18 h; summary of the method: as §2
# [8] = system: Staphylococcus epidermidis; assay: Antimicrobial activity against Staphylococcus epidermidis 16/2 after 18 hrs by agar dilution method; assay type: functional; conditions: 16/2, 18 h; summary of the method: as §2
# Staphylococcus aureus [9] = assay: as §1; assay type: functional; summary of the method: as §2; remark: listed apart in the source
# Escherichia coli [10] = assay: Antimicrobial activity against Escherichia coli 25922 after 18 hrs by agar dilution method; assay type: functional; conditions: Escherichia coli, 25922, 18 h; summary of the method: as §2
# Streptococcus pyogenes = assay: Antimicrobial activity against Streptococcus pyogenes b15 after 18 hrs by agar dilution method; assay type: functional; conditions: b15, 18 h; summary of the method: as §2
Compound,MNEC (Escherichia coli [1]),MIC (Staphylococcus aureus [2]),ED50 (Staphylococcus aureus [4]),further results
COc1cc(O)c2c(c1Br)C(=O)O[C@H](c1ccccc1)C(=O)NCC(=O)N[C@H](c1nc(C)no1)CSC2,0.2 µg/mL,> 64 µg/mL,–,–
COc1cc(O)c2c(c1C)C(=O)O[C@H](CO)CCCC(=S)N[C@H](c1nc(CN)no1)CSC2,0.005 µg/mL,32 µg/mL,–,–
COc1cccc(OC)c1C(=O)N[C@@H]1C(=O)N2[C@@H]1SC(C)(C)[C@@H]2C(=O)O [METHICILLIN],–,–,–,MIC50 (Staphylococcus aureus [3]): 256 µg/mL; MIC90 (Staphylococcus aureus [3]): > 256 µg/mL
COc1cc(O)c2c(c1Br)C(=O)OCCN(C(C)=O)CC(=O)N[C@H](c1nc(C)no1)CSC2,0.01 µg/mL,16 µg/mL,–,–
COc1cc(O)c2c(c1C)C(=O)O[C@H](CO)CCCC(=S)N[C@H](c1nc(CO)no1)CSC2,0.01 µg/mL,10 µg/mL,–,–
COc1cc(O)c2c(c1C)C(=O)OC[C@@H](CO)CCC(=O)N[C@H](c1nc(C)no1)CSC2,0.1 µg/mL,64 µg/mL,–,–
COc1cc(O)c2c(c1C)C(=O)OC[C@@H](CO)CCC(=S)N[C@H](c1nc(C)no1)CSC2,0.05 µg/mL,1 µg/mL,> 25 mg/kg,–
COc1cc(O)c2c(c1Br)C(=O)OCCN(C(=O)[C@@H](N)CC(C)C)CC(=O)N[C@H](c1nc(C)no1)CSC2.Cl,0.1 µg/mL,16 µg/mL,–,–
COc1cc(O)c2c(c1Br)C(=O)OCCN(C)CC(=O)N[C@H](c1nc(C)no1)CSC2.Cl,0.05 µg/mL,1 µg/mL,> 25 mg/kg,–
COc1cc(O)c2c(c1C)C(=O)OC[C@H](CO)CCC(=O)N[C@H](c1nc(C)no1)CSC2,0.005 µg/mL,8 µg/mL,–,–
COc1cc(O)c2c(c1Br)C(=O)OCCN(C(=O)[C@H](C)N)CC(=O)N[C@H](c1nc(C)no1)CSC2.Cl,0.1 µg/mL,> 64 µg/mL,–,–
CO[C@@H]1[C@@H](OC(N)=O)[C@@H](O)[C@H](Oc2ccc3c(O)c(NC(=O)c4ccc(O)c(CC=C(C)C)c4)c(=O)oc3c2C)OC1(C)C [NOVOBIOCIN],–,–,3 mg/kg,MIC (Staphylococcus aureus [5]): 0.25 µg/mL; MIC (Enterococcus faecalis): 4 µg/mL; MIC [7]: > 64 µg/mL; MIC (Streptococcus pyogenes): 1 µg/mL; MIC [8]: 0.25 µg/mL; MIC (Staphylococcus aureus [9]): 0.12 µg/mL; MIC (Escherichia coli [10]): > 64 µg/mL
COc1cc(O)c2c(c1Br)C(=O)O[C@H](C)C(=O)NCC(=O)N[C@H](c1nc(C)no1)CSC2,0.05 µg/mL,2 µg/mL,> 12.5 mg/kg,–

# More lines, main results first:
MNEC (Escherichia coli [1]),MIC (Staphylococcus aureus [2]),Compound,ED50 (Staphylococcus aureus [4]),further results
0.1 µg/mL,0.5 µg/mL,COc1cc(O)c2c(c1Br)C(=O)OCCNCC(=S)N[C@H](c1nc(C)no1)CSC2.Cl,> 25 mg/kg,–
0.05 µg/mL,0.5 µg/mL,COc1cc(O)c2c(c1Br)C(=O)OCCCCC(=S)N[C@H](c1nc(CN)no1)CSC2.Cl,12.5 mg/kg,–
0.05 µg/mL,1 µg/mL,COc1cc(O)c2c(c1Br)C(=O)OCC(=O)NCC(=S)N[C@H](c1nc(CN)no1)CSC2.Cl,> 12 mg/kg,–
0.001 µg/mL,0.5 µg/mL,COc1cc(O)c2c(c1C)C(=O)OCC(=O)NCC(=S)N[C@H](c1nc(C)no1)CSC2,25 mg/kg,MIC (Staphylococcus aureus [5]): 1 µg/mL; logD [6]: 2.32; MIC (Enterococcus faecalis): 0.5 µg/mL; MIC [7]: 4 µg/mL; MIC [8]: < 0.12 µg/mL; MIC (Staphylococcus aureus [9]): 0.5 µg/mL; MIC (Escherichia coli [10]): > 64 µg/mL
0.02 µg/mL,8 µg/mL,COc1cc(O)c2c(c1Cl)C(=O)OCC(=O)NCC(=O)N[C@H](c1nc(C)no1)CSC2,25 mg/kg,–
0.1 µg/mL,32 µg/mL,COc1cc(O)c2c(c1Br)C(=O)OCC(=O)NCC(=O)N[C@H](c1nc(CN)no1)CSC2.Cl,–,–
0.01 µg/mL,8 µg/mL,COc1cc(O)c2c(c1C)C(=O)OCC(=O)NCC(=O)N[C@H](c1nc(C)no1)CSC2,> 25 mg/kg,MIC (Staphylococcus aureus [5]): 32 µg/mL; logD [6]: 1.05; MIC (Enterococcus faecalis): 8 µg/mL; MIC [7]: > 64 µg/mL; MIC (Streptococcus pyogenes): 2 µg/mL; MIC [8]: 1 µg/mL; MIC (Staphylococcus aureus [9]): 8 µg/mL; MIC (Escherichia coli [10]): > 64 µg/mL
0.02 µg/mL,32 µg/mL,COc1cc(O)c2c(c1Br)C(=O)OCC(=O)NCC(=O)N[C@H](c1nc(CO)no1)CSC2,–,–
0.05 µg/mL,0.12 µg/mL,COc1cc(O)c2c(c1Br)C(=O)OCC(=O)NCC(=S)N[C@H](c1nc(C)no1)CSC2,12.5 mg/kg,MIC (Staphylococcus aureus [5]): 0.25 µg/mL; logD [6]: 2.61; MIC (Enterococcus faecalis): < 0.12 µg/mL; MIC [7]: 0.25 µg/mL; MIC (Streptococcus pyogenes): 0.12 µg/mL; MIC [8]: < 0.12 µg/mL; MIC (Staphylococcus aureus [9]): < 0.12 µg/mL; MIC (Escherichia coli [10]): > 64 µg/mL
0.02 µg/mL,16 µg/mL,COc1cc(O)c2c(c1Br)C(=O)OCC(=O)NCC(=O)N[C@H](c1nc(CNC(C)C)no1)CSC2.Cl,–,–
